Data set [1] can be described thus: Solubility in alphaMEM culture medium containing 5% FCS at 22 degC. The data set is classed as physicochemical. The method, boiled down: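 Solubility was measured in αMEM with 5% FCS, equilibrated with 5% CO₂/air, at 22 °C.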
In data set [2] the test system is SK-OV-3. As to the kind of experiment: Cytotoxicity against human SKOV3 cells assessed as reduction of cell density incubated for 4 hrs in oxic (aerobic) condition measured 5 days post dose by SRB assay. The data set is classed as functional, cell-based. The method, boiled down:
(§1)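 Log-phase monolayers given a 4 h drug exposure under aerobic (20% O₂) or anoxic (<20 ppm O₂) conditions. Cells were then stained with sulforhodamine B 5 days later. IC50 was interpolated as the concentration that cut cell density to 50% of same-plate controls. Values are means of two to seven experiments.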

Data set [3] relates to HT-29. The data set is described as follows: Cytotoxicity against human HT-29 cells assessed as reduction of cell density incubated for 4 hrs in hypoxic (anoxic) condition measured 5 days post dose by SRB assay. The format is functional, cell-based. A digest of the protocol:
as §1
A general note: The SRB assay estimates cell density from bound dye.

The test system of data set [4] is HT-29. As to the kind of experiment: Cytotoxicity against human HT-29 cells assessed as reduction of cell density incubated for 4 hrs in oxic (aerobic) condition measured 5 days post dose by SRB assay. The data set is classed as functional, cell-based. A digest of the protocol: as §1
In data set [5] the test system is SK-OV-3. The data set is described as follows: Cytotoxicity against human SKOV3 cells assessed as reduction of cell density incubated for 4 hrs in hypoxic (anoxic) condition measured 5 days post dose by SRB assay. The format is functional, cell-based. A digest of the protocol: as §1
Data set [6] has as its system A549. The data set is described as follows: Cytotoxicity against human A549 cells after 24 hrs. The format is functional, cell-based. The following applies: A549, 24 h.
For data set [7], the system named is HT-29. As to the kind of experiment: Hypoxic cytotoxicity ratio, ratio of IC50 for human HT-29 cells in oxic (aerobic) condition to IC50 for human HT-29 cells in hypoxic (anoxic) conditions. The data set is classed as functional. The method, boiled down: (§2)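 HCR was calculated as IC50(oxic)/IC50(hypoxic) after 4 h drug exposure at 20% O₂ or <20 ppm O₂, with SRB read-out 5 days later.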

Data set [8] concerns SK-OV-3. As to the kind of experiment: Hypoxic cytotoxicity ratio, ratio of IC50 for human SKOV3 cells in oxic (aerobic) condition to IC50 for human SKOV3 cells in hypoxic (anoxic) conditions. The format is functional. The method, boiled down:
as §2

Data set [9] concerns EMT6. As to the kind of experiment: Cytotoxicity against mouse EMT6 cells. The data set is classed as functional, cell-based.
The subject of data set [10] is CHO-AA8. The data set is described as follows: Cytotoxicity against chinese hamster ovary AA8 cells incubated for 4 hrs. The format is functional, cell-based. The settings on record: Cricetulus griseus, CHO-AA8, 4 h.
For data set [11], the system named is SK-OV-3. As to the kind of experiment: Cytotoxicity against human SKOV3 cells. The data set is classed as functional, cell-based. A digest of the protocol:
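Log-phase SKOV3 ovarian carcinoma monolayers were exposed to drug for 4 h under aerobic (20% O₂) or anoxic (<20 ppm O₂) conditions, then stained with sulforhodamine B 5 days later. IC50 was interpolated as the concentration that cut cell density to 50% of same-plate controls, given as mean ± SEM of 2–7 experiments. HCR is IC50(oxic)/IC50(hypoxic), taken as means of intraexperiment ratios.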

Results on 19 compounds are retold here after ChEMBL document CHEMBL1811874, “The effect of sulfonate leaving groups on the hypoxia-selective toxicity of nitro analogs of the duocarmycins” (Bioorg Med Chem, 2011).

pIC50: −log10 of the molar value. In brackets after ≈: the same amount, converted by molar mass.

As to `CN(C)CCOc1ccc2[nH]c(C(=O)N3CC(CCl)c4c3cc([N+](=O)[O-])c3ccccc43)cc2c1` (configuration not stated), the solubility in [1] came to 193 µM (≈ 95.1 µg/mL). Besides, the pIC50 in data set [2] was 5.85; in [3], 6.32; in [4] it was 6.33; in data set [5] it was 6.06.

In data set [6], `CN(C)CCOc1ccc2[nH]c(C(=O)N3C[C@@H](CCl)c4c3cc(O)c3ccccc43)cc2c1` gave a pIC50 of 10.59.

The compound `CN(C)CCOc1ccc2[nH]c(C(=O)N3CC(COS(=O)(=O)C4CCCCC4)c4c3cc([N+](=O)[O-])c3ccccc43)cc2c1` (configuration not stated) registered a solubility in data set [1] of 22 µM (≈ 13.7 µg/mL). Besides, the “Ratio IC50” value stood at 2.3 in [7] and 1.5 in data set [8]. For the same compound, the pIC50 is 6.33 in [2], 6.70 in data set [3], 6.39 in [4] and 6.52 in data set [5].

Compound `COc1ccc(/C=C/C(=O)N2CC(CCl)c3c2cc([N+](=O)[O-])c2ccccc32)cc1O` (configuration not stated) yielded a solubility in data set [1] of 9 µM (≈ 3.95 µg/mL). Besides, the “Ratio IC50” value came to 4.5 in data set [7] and 3.3 in data set [8]. The pIC50 in data set [2] was 6.05; in [3], 6.23; in data set [4], 5.77; in [5], 6.40.

In data set [1], `COc1cc2cc(C(=O)N3CC(COS(C)(=O)=O)c4c3cc(N)c3ccccc43)[nH]c2c(OC)c1OC` (configuration not stated) registered a solubility of 15 µM (≈ 7.88 µg/mL).

In the case of `Nc1cc2c(c3ccccc13)C(CCl)CN2C(=O)c1cc2cc(OCCO)ccc2[nH]1` (configuration not stated), the concentration in solution in data set [1] (solubility) was 22 µM (≈ 9.59 µg/mL). Besides, the pIC50 in data set [2] was 8.48; in [5] it was 8.38. Moreover, the “Ratio IC50” value in data set [8] worked out at 0.8.

Take `COc1cc2cc(C(=O)N3CC(COS(C)(=O)=O)c4c3cc([N+](=O)[O-])c3ccccc43)[nH]c2c(OC)c1OC` (configuration not stated): the solubility in [1] turned out to be 69 µM (≈ 38.3 µg/mL). In addition, the “Ratio IC50” value in data set [7] is listed as 4.6; in data set [8] it was 39. The pIC50 in data set [2] was 5.66; in [3], 6.51; in [4], 5.82; in data set [5], 6.85.

In the case of `COc1ccc(/C=C/C(=O)N2CC(COS(=O)(=O)Cc3ccccc3)c3c2cc([N+](=O)[O-])c2ccccc32)cc1O` (configuration not stated), the concentration in solution in data set [1] (solubility) came to 35 µM (≈ 20.1 µg/mL). Moreover, the results for the “Ratio IC50” value in data set [7] and in [8] were 1.1 and 3.9, respectively. Besides, the pIC50 is 6.24 in [2], 6.00 in [3], 6.00 in [4] and 6.80 in [5].

For `COc1cc2cc(C(=O)N3CC(COS(=O)(=O)C4CCCCC4)c4c3cc(N)c3ccccc43)[nH]c2c(OC)c1OC` (configuration not stated), the solubility in data set [1] was found to be 37 µM (≈ 22 µg/mL). For the same compound, the pIC50 in data set [2] was 8.31; in data set [5], 8.19. Further, the “Ratio IC50” value in data set [8] came out at 1.

`O=C(c1cc2cc(OCCO)ccc2[nH]1)N1CC(COS(=O)(=O)Cc2ccccc2)c2c1cc([N+](=O)[O-])c1ccccc21` (configuration not stated): in data set [1], the solubility was determined as 46 µM (≈ 27.7 µg/mL). In addition, the “Ratio IC50” value stood at 2.4 in [7] and 7.1 in [8]. Also, the pIC50 in [2] was 5.92; in [3] it was 6.18; in [4] it was 5.74; in [5] it was 6.68.

Consider `COc1ccc2[nH]c(C(=O)N3CC(COS(=O)(=O)c4ccc(C)cc4)c4c3cc([N+](=O)[O-])c3ccccc43)cc2c1` (configuration not stated), for which the solubility in [1] was determined as 12 µM (≈ 6.86 µg/mL). In addition, the “Ratio IC50” value in data set [7] came to 7.9; in [8], 34. In addition, the pIC50 was 4.96 in [2], 6.15 in data set [3], 5.19 in data set [4] and 6.42 in [5].

In [1], `COc1cc2cc(C(=O)N3CC(CCl)c4c3cc([N+](=O)[O-])c3ccccc43)[nH]c2c(OC)c1OC` (configuration not stated) returned a solubility of 5 µM (≈ 2.48 µg/mL). For the same compound, the pIC50 in data set [2] was 5.38; in data set [3] it was 5.80; in [4] it was 5.47; in [5], 5.77.

In [1], `COc1ccc2[nH]c(C(=O)N3CC(CCl)c4c3cc([N+](=O)[O-])c3ccccc43)cc2c1` (configuration not stated) gave a solubility of 38 µM (≈ 16.6 µg/mL). Further, the entries for the “Ratio IC50” value in data set [7] and in [8] were 7.4 and 3.1, respectively. Further, the pIC50 in [2] is 5.32; in [3] it was 5.89; in [4], 5.01; in [5] it was 5.81.

As to `COc1cc2cc(C(=O)N3CC(COS(=O)(=O)C4CCCCC4)c4c3cc([N+](=O)[O-])c3ccccc43)[nH]c2c(OC)c1OC` (configuration not stated), the solubility in [1] was 70 µM (≈ 43.7 µg/mL). Further, the “Ratio IC50” value in data set [7] was determined as 26; in [8] it was 146. Also, the pIC50 was 4.80 in data set [2], 6.36 in [3], 5.00 in [4] and 6.72 in data set [5].

For the compound `COc1cc2cc(C(=O)N3CC(COS(=O)(=O)c4ccc(C)cc4)c4c3cc([N+](=O)[O-])c3ccccc43)[nH]c2c(OC)c1OC` (configuration not stated), the concentration in solution in data set [1] (solubility) came to 89 µM (≈ 56.2 µg/mL). The “Ratio IC50” value in data set [7] turned out to be 28; in [8], 72. Further, the pIC50 was 5.06 in data set [2], 6.33 in data set [3], 4.92 in [4] and 6.66 in [5].

For the compound `O=C(c1cc2cc(OCCO)ccc2[nH]1)N1CC(CCl)c2c1cc([N+](=O)[O-])c1ccccc21` (configuration not stated), the solubility in [1] was 13 µM (≈ 6.06 µg/mL). The “Ratio IC50” value in data set [7] amounted to 1.1; in [8] it was 3.8. For the same compound, the pIC50 is 5.03 in [2], 5.24 in [3], 5.18 in [4] and 5.48 in data set [5].

As to `CN(C)CCOc1ccc2[nH]c(C(=O)N3CC(COS(=O)(=O)Cc4ccccc4)c4c3cc([N+](=O)[O-])c3ccccc43)cc2c1` (configuration not stated), the solubility in data set [1] amounted to 91 µM (≈ 57.2 µg/mL). Besides, the figures for the “Ratio IC50” value in data set [7] and in [8] were 4 and 1.8, respectively. Besides, the pIC50 is 6.57 in data set [2], 7.10 in [3], 6.62 in data set [4] and 6.82 in data set [5].

With `Cc1ccc(S(=O)(=O)OCC2CN(C(=O)c3cc4cc(OCCO)ccc4[nH]3)c3cc([N+](=O)[O-])c4ccccc4c32)cc1` (configuration not stated), the solubility in data set [1] worked out at 29 µM (≈ 17.4 µg/mL). The “Ratio IC50” value in [7] was 0.81; in data set [8], 2.8. For the same compound, the pIC50 in data set [2] was 5.52; in [3], 5.57; in data set [4], 5.48; in data set [5] it was 6.11.

Take `COc1cc2cc(C(=O)N3CC(CCl)c4c3cc(N)c3ccccc43)[nH]c2c(OC)c1OC` (configuration not stated): the pIC50 was 9.40 in [9], over 9.00 in [10] and 8.92 in [11].

Broadly, the solubility is the dissolved amount per volume that the medium holds. Higher therefore signals a readily soluble substance. Broadly, the pIC50 is the IC50 on a negative log10 scale, so that one unit is a factor of ten.
